Bioassay records: PubChem, several laboratories
Shown is part of a subset that was picked to be rich in hits.
p-CIP stab down – compounds decreasing mouse p/CIP protein stability; Q05BA5; F442A p/CIP-EGFP cells, EGFP fluorescence, 16 h; decrease of EGFP signal, % at 10 µM; 290,000 compounds, 0.01% hits; AID 1984;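 active = EGFP signal decrease of at least 30% at 10 µM or well 3 SD below plate mean, unless failing retest; inactive = the rest, including hits failing retest or dose response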
Target sequence (Q05BA5 1-1403): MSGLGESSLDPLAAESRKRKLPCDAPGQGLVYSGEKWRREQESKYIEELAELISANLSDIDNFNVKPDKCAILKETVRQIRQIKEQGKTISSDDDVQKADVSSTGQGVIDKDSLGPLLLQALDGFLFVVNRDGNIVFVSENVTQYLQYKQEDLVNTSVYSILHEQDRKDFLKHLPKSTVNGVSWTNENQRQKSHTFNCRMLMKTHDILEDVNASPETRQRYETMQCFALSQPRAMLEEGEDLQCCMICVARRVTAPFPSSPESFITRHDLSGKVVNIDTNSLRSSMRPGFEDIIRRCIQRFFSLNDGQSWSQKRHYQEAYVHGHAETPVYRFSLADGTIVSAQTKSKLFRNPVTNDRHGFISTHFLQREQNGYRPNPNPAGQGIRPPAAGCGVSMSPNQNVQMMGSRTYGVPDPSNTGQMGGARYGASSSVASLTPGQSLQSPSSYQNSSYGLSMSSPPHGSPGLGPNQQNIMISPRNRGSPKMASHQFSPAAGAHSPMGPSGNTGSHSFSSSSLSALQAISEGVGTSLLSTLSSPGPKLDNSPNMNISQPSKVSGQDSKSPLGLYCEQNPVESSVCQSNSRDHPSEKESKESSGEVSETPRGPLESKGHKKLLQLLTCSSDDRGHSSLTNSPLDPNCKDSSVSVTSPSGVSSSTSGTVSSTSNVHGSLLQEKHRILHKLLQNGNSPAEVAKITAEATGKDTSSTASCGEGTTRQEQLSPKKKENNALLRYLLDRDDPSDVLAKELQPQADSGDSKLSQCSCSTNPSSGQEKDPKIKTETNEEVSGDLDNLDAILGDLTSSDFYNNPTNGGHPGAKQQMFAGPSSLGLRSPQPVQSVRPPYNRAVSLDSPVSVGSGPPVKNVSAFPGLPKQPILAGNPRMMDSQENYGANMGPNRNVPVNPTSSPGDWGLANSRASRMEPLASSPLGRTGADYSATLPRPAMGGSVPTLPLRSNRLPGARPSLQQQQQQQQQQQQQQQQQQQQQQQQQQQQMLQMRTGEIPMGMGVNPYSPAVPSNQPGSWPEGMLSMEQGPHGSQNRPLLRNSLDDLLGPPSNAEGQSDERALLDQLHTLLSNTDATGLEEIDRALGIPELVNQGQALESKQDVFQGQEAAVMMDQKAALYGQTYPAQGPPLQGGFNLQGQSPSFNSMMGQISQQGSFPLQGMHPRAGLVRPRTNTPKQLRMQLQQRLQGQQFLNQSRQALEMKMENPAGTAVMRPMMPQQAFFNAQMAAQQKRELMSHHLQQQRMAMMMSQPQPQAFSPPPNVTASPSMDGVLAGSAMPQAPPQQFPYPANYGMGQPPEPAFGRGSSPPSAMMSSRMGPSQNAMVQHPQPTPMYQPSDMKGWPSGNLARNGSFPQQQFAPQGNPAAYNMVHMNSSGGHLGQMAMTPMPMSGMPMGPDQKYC
ABCB6 inh 2 – human ABCB6 transporter inhibition; Q9NP58; K562-ABCB6 porphyrin accumulation, flow cytometry, 1 h; active compounds read low; fluorescence ratio to DMSO, % at 10 µM; 360,000 compounds, 0.19% hits;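 active = fluorescence ratio to DMSO below 75%, the collection mean minus 3 SD; inconclusive = too few cells collected in the well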;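 note: signal is porphyrin accumulated inside mitochondria; lower ratio means ABCB6 inhibition with less porphyrin fluorescence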
Dynein transport – blocks dynein driven cargo transport along microtubules; 3617.4 mouse cells, GR-EGFP nuclear translocation imaging; test concentration mostly 20 µM; stimulated with dexamethasone, 1 µM; active compounds read low; z-score, hits read low; 220,000 compounds, 0.47% hits; AID 1381;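 active = plate z-score of nuclear minus cytoplasmic receptor signal below a set negative limit, without overly bright fluorescence or cell loss, cut at about -3.5 in these data, passing the limit was not always enough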;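 note: z-score of nuclear minus cytoplasmic ring GR-EGFP intensity difference per well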
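Buffer or medium – tet-free medium with charcoal-stripped serum · Signal – automated 10x imaging of fixed Hoechst-stained cells · Also added – dexamethasone agonist, 1.0 µM final, for 30 min · Incubation – induction 48 h, compound 1 h, agonist 30 min · Read-out – GR-EGFP nuclear translocation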
KCC2 mod – KCC2 (human) Cl- transport modulation | Q9H2X9 | KCC2 cells, thallium flux FluoZin-2 fluorescence | B-score of Tl+ flux slope (higher = more flux/activation; lower = inhibition) at 10 µM | 190,000 compounds, 2.2% hits | AID 1456;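 active = thallium flux slope and its plate-corrected score both differing from the plate sample mean at a set confidence after two filtering rounds, in either direction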;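 note: slope of fluorescence scaled to starting intensity during 10 to 20 s after thallium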
V-ATPase pH – yeast V-ATPase proton transport regulation by pHLuorin; 350,000 compounds, 0.37% hits; response, % at 10 µM; S. cerevisiae, pHLuorin cytosolic pH fluorescence; in the data active = response mostly above about 7.3%, no sharp cut-off; inactive = mostly below about 5.4%; note: actives read high
KCC2 secondary – confirmation of human KCC2 transport modulators; AID 1713; HEK293-KCC2, thallium flux, FluoZin2 fluorescence; active compounds read high; shares compounds with KCC2 mod; 3,700 compounds, 15% hits; normalised thallium flux (F/F0 slope) at 10 µM;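 active = thallium flux slope above the same plate's solvent-only control mean plus 3 SD; inconclusive = the two replicate wells disagree; inactive = no significant difference from solvent-only control wells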
KCC2 bumet counter – thallium flux despite bumetanide block in KCC2 cells, secondary assay 3; HEK293-KCC2 + bumetanide/ouabain, thallium flux FluoZin2; active compounds read high; normalized thallium flux at 10 µM; shares compounds with KCC2 mod; 3,700 compounds, 49% hits; AID 1714;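 active = thallium entry rate above the same plate's blocked-transporter control wells by more than 3 SD; inconclusive = the two repeat wells disagree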;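 note: raw slope of fluorescence over initial fluorescence between 10 and 20 s after thallium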
KCC2 sec2 – confirmation of human KCC2 transport modulators; 3,700 compounds, 23% hits; shares compounds with KCC2 mod; HEK293-KCC2, thallium flux FluoZin2 fluorescence; actives lie on both sides; F/F0 rise rate, 10–20 s post-thallium; normalized thallium flux at 10 µM;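 active = thallium flux slope more than 3 SD above or below the plate's solvent-only control mean, mostly below; inconclusive = the two repeat wells disagreed; inactive = no significant shift from solvent-only controls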
HEK293 Tl flux – counter-screen for KCC2 modulators: effect in parental HEK293 cells. thallium flux rate (normalised fluorescence) at 10 µM. shares compounds with KCC2 mod. 3,700 compounds, 46% hits. thallium flux FluoZin2, ouabain; baseline-ratio fluorescence slope, 10–20 s after thallium. AID 1716;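 active = thallium flux rate significantly above the same plate's solvent-only control wells, beyond their mean plus 3 SD; inconclusive = the two replicate wells gave conflicting results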
KCC2 ouabain – modulates human KCC2 on retest with ouabain | 3,700 compounds, 48% hits | shares compounds with KCC2 mod | HEK293-KCC2, thallium flux FluoZin2 fluorescence; bidirectional: low = inhibitor, high = activator | raw Tl+ flux slope (below DMSO = inhibition, above = activation) at 10 µM | AID 1717;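 active = thallium flux slope beyond 3 SD from same-plate DMSO control mean in most replicates, usually higher, sometimes lower; inconclusive = repeat tests gave conflicting results; inactive = no significant difference from controls in most replicates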;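 note: slope of initial-normalized fluorescence between seconds 10 and 20 after thallium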
HEK293 Tl flux2 – counter-screen for KCC2 modulators: effect in parental HEK293 cells. shares compounds with KCC2 mod. thallium flux FluoZin-2 fluorescence slope. thallium flux slope at 10 µM. 3,700 compounds, 33% hits. AID 1718;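 active = thallium flux slope above the same plate's solvent-control mean plus 3 SD in both duplicate wells; inconclusive = duplicate wells that disagreed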;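 note: run without ouabain in cells lacking the KCC2 cotransporter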
A number is an active result; - = inactive; ? = inconclusive; . = no result given.

SMILES | p-CIP stab down | ABCB6 inh 2 | Dynein transport | KCC2 mod | V-ATPase pH | KCC2 secondary | KCC2 bumet counter | KCC2 sec2 | HEK293 Tl flux | KCC2 ouabain | HEK293 Tl flux2
CC1=CN2C(c3cccc([N+](=O)[O-])c3)=NON(c3ccc(C)cn3)C2C=C1 (stereo not drawn) | . | - | . | . | . | . | . | . | . | . | .
COc1cccc(C(=O)NNC(=O)c2sccc2-n2cccc2)c1 | - | - | - | 5.87 | - | - | 0.0118 | - | 0.012 | - | 0.0138
CC1CC(C)CN(C(=O)CCCn2c(=S)[nH]c3ccccc3c2=O)C1 (stereo not drawn) | - | - | - | 5.37 | - | - | 0.0293 | - | 0.0106 | ? | ?
O=C(COc1cccc(NC(=O)c2cccc([N+](=O)[O-])c2)c1)c1ccc(Br)cc1 | - | - | - | - | - | . | . | . | . | . | .
CCCCCCCCCCNC(=O)C(=O)Nc1ccccn1 | - | - | - | . | - | - | - | - | 0.00981 | - | 0.0133
CCOc1ccc(C2=Nn3c(nnc3-c3ccccn3)SC2)cc1 | - | - | - | - | - | - | - | - | - | - | -
O=C(Nc1ccccc1)O/N=C/c1ccccc1Cl | - | - | - | -5.7 | - | - | - | - | - | - | -
COc1ccc(-n2c(C(C)n3nc(C)c([N+](=O)[O-])c3C)n[nH]c2=S)cc1 (stereo not drawn) | - | - | - | - | - | . | . | . | . | . | .
Cc1ccc(C(=O)NC(=S)NCc2ccco2)cc1 | - | - | - | 18.7 | - | 0.014 | 0.0221 | - | 0.0266 | 0.0286 | 0.0156
O=C(NC(=S)Nc1nc(-c2ccccc2)cs1)c1cccs1 | - | - | - | - | - | . | . | . | . | . | .
O=C(CCNC(=O)Cn1ccc2ccccc2c1=O)NCCN1CCN(c2cccc(Cl)c2)CC1 | - | - | - | 4.6 | - | - | - | - | - | - | -
CCN(CC)C(=O)CN1C(=O)C2(OCC(C)(C)CO2)c2ccccc21 | . | - | . | . | - | . | . | . | . | . | .
COc1ccc(OC)c(-c2csc(NC(=O)c3ccc4c(c3)OCO4)n2)c1 | - | - | - | 6.7 | - | - | - | - | - | - | -
CN(C(=O)CSc1nnc(C(F)(F)F)n1C)c1c(N)n(Cc2ccccc2)c(=O)[nH]c1=O | . | - | . | . | - | . | . | . | . | . | .
Cc1ccc(Cn2nnc3c(=O)n(CC(=O)NCc4ccco4)cnc32)cc1 | - | - | - | -2.9 | - | - | - | ? | ? | 0.015 | -
COc1cccc(C2=NN(C(=O)c3ccccc3)C(O)(C(F)(F)F)C2)c1 (stereo not drawn) | - | - | - | 3.15 | - | - | 0.0181 | - | 0.0124 | ? | ?
CCSc1n[nH]c2nc3c(c(=O)n12)C1(CCCC1)Cc1ccccc1-3 | - | - | - | - | - | . | . | . | . | . | .
O=[N+]([O-])c1cccc(-c2cn(-c3ccccc3)c(=S)[nH]2)c1 | - | - | - | 15.6 | - | 0.014 | 0.0365 | - | 0.0206 | ? | 0.0135
CC(C)CC(CC(C)C)=NNC(=O)c1ccc2c(c1)OCO2 | - | - | - | 3.9 | - | - | - | - | - | - | -
Cc1ccc(N(CC(=O)NCc2ccco2)C(=O)CNS(=O)(=O)c2ccccc2)c(C)c1 | - | - | . | . | - | . | . | . | . | . | .
Fc1cc(F)c2nc(Nc3nc4cc5c(cc4s3)OCO5)sc2c1 | - | - | - | 8.5 | - | - | 0.017 | - | 0.013 | 0.026 | 0.016
CC(C)C1Cc2c(sc(NC(=S)NC(=O)c3ccccc3)c2C#N)CO1 (stereo not drawn) | - | - | - | - | - | . | . | . | . | . | .
CCOCCn1c(CN2CCCCC2)nc2c1c(=O)n(C)c(=O)n2C | - | - | . | . | - | . | . | . | . | . | .
COc1ccc(NC(=O)CSc2nnc(Cc3cccn3C)n2-c2ccc(F)cc2)cc1 | - | - | - | - | - | . | . | . | . | . | .
COc1ccc(-n2nc3c(c2NC(=O)c2cc4ccccc4o2)CS(=O)(=O)C3)cc1 | - | - | . | . | - | . | . | . | . | . | .
SMILES | p-CIP stab down | ABCB6 inh 2 | Dynein transport | KCC2 mod | V-ATPase pH | KCC2 secondary | KCC2 bumet counter | KCC2 sec2 | HEK293 Tl flux | KCC2 ouabain | HEK293 Tl flux2
CCOCCCNc1nc2c(C)cccn2c(=O)c1/C=C1\SC(=S)N(CC(C)C)C1=O | - | - | - | - | - | . | . | . | . | . | .
CCCc1cc(C(=O)NNC(=S)Nc2cccc(C)c2)cs1 | - | - | - | 31 | - | - | 0.0829 | 0.0627 | 0.0771 | 0.0652 | 0.0442
Cc1nc(Nc2ccc(Cl)c(Cl)c2)sc1C(=O)Nc1ccccc1 | - | - | - | - | - | . | . | . | . | . | .
CC(N)=Nc1ccc([N+](=O)[O-])cc1 | - | - | - | - | - | . | . | . | . | . | .
Cn1nnc(NCc2cc(Br)ccc2OCc2cccs2)n1 | - | - | - | . | - | - | - | 0.026 | - | ? | -
O=C(CCCn1c(=O)oc2ccccc21)N1CCc2ccccc2C1 | - | - | - | . | - | - | - | - | - | 0.018 | -
COc1ccc(C(=O)C(CCCCC(CN(C)C)C(=O)c2ccc(OC)cc2)CN(C)C)cc1 (stereo not drawn) | - | - | - | - | - | . | . | . | . | . | .
CC(C)CNC(=O)c1ccc(COc2ccc(Cl)cc2Cl)o1 | - | - | - | -4 | - | - | - | 0.023 | - | 0.013 | -
CC(=O)Nc1sc2c(c1C#N)CCCCC2 | - | - | - | 6.06 | - | - | - | - | - | - | ?
CCc1nnc(NC(=O)c2ccc(S(=O)(=O)N(CCOC)CCOC)cc2)o1 | - | - | - | - | - | . | . | . | . | . | .
CC1Oc2ccc(C#N)cc2N(Cc2ccc(F)cc2)C1=O (stereo not drawn) | . | - | . | . | . | . | . | . | . | . | .
COc1ccc(S(=O)(=O)N2CCC(C(=O)NC3CCCCC3)CC2)cc1OC | . | - | . | . | - | . | . | . | . | . | .
CCCC(=O)Nc1nc(-c2ccc3c(c2)CCN3S(C)(=O)=O)cs1 | - | - | - | 6.2 | - | - | - | - | ? | - | -
Cc1ccc(C)c(C(=O)CC2(O)C(=O)N(C)c3ccccc32)c1 (stereo not drawn) | - | - | - | - | - | . | . | . | . | . | .
CC1=NN(c2nc(-c3ccccc3)cs2)C(=O)C1 | - | - | - | . | - | . | . | . | . | . | .
O=[N+]([O-])c1ccc(Sc2cc[n+]([O-])c3ccccc23)c([N+](=O)[O-])c1 | - | - | - | - | - | . | . | . | . | . | .
CC(=O)Nc1nc(COc2ccccc2)cs1 | - | - | - | . | - | . | . | . | . | . | .
COc1ccc(/C=c2\s/c(=C\C(=O)C(C)(C)C)[nH]c2=O)cc1O | - | - | - | - | - | . | . | . | . | . | .
